Assay results pooled from the literature.
Cell line: MDA-MB-231
Effect on: cell growth or viability

Structure (SMILES)	method	tested at	time	quantity	result
CCOc1cc(-c2nc3ccccc3[nH]2)ccc1O	MTT		48 h	IC50	48.3 µM
O=C1CCCCC1=C1Sc2nc3ccc(S(=O)(=O)N4CCCC4)cc3nc2S1	MTT	3.125 µM	24 h	viability	69.8%
Cc1ccc2nc(-c3ccc(Cl)cc3Cl)[nH]c2c1	MTT		48 h	IC50	27.5 µM
CCOc1cccc(CN2CCc3cc(O)c(OC)cc3C2)c1	WST-1		96 h	GI50	> 100 µM
Cc1ccc2nc(-c3ccc4c(c3)OCO4)[nH]c2c1	MTT		48 h	IC50	> 100 µM
CCOc1cc(CN2CCc3cc(O)c(OC)cc3C2)cc(OCC)c1OCC	WST-1		96 h	GI50	> 100 µM
N#CC(C(=O)Nc1cccc(C(F)(F)F)c1)=C1Sc2nc3ccc(S(=O)(=O)N4CCCC4)cc3nc2S1	MTT	100 µM	24 h	viability	12.9%
Cc1ccc2nc(-c3ccco3)[nH]c2c1	MTT		48 h	IC50	> 100 µM
CC/C(=C(\c1ccccc1)c1ccc(OCCN(C)C)cc1)c1ccccc1	ATP luminescence		72 h	EC90	33.4 µM
Cc1ccc2nc(-c3c4ccccc4cc4ccccc34)[nH]c2c1	MTT		48 h	IC50	36.8 µM
CCOC(=O)C(C(C)=O)=C1Sc2nc3ccc(S(=O)(=O)N4CCCC4)cc3nc2S1	MTT	50 µM	24 h	viability	8.1%
COc1cc2c(cc1OS(N)(=O)=O)CCN(Cc1cccc([N+](=O)[O-])c1)C2	WST-1		96 h	GI50	1.91 µM
Cc1ccc2nc(-c3cccc(O)c3)[nH]c2c1	MTT		48 h	IC50	> 100 µM
COc1cc2c(cc1OS(N)(=O)=O)CCN(Cc1cccc(O)c1)C2	WST-1		96 h	GI50	41 µM
COc1cccc2c1C(=O)c1c(O)c3c(c(O)c1C2=O)C[C@@](O)(C(=O)CO)C[C@@H]3O[C@H]1C[C@H](N)[C@H](O)[C@H](C)O1	MTT		48 h	IC90	> 20 µM
C[C@]12CC[C@@H]3c4ccc(O)cc4CC[C@H]3[C@@H]1CC[C@@H]2O	ATP luminescence		72 h	EC90	40.1 µM
C[C@]1(c2nc3c(C(N)=O)cccc3[nH]2)CCCN1	ATP luminescence		7 days	EC50	> 10 µM
COc1cc2c(cc1O)CCN(Cc1cccc(OC(C)C)c1)C2	WST-1		96 h	GI50	86 µM
C=CCn1c(-c2ccc([N+](=O)[O-])cc2)nc2ccc(C)cc21	MTT			IC50	> 100 µM
COc1ccc(/C=C\c2cc(OC)c(OC)c(OC)c2)cc1O	imaging		72 h	CC50	0.0037 µM
COc1cc2c(cc1OS(N)(=O)=O)CCN(Cc1cccc(OS(N)(=O)=O)c1)C2	WST-1		96 h	GI50	34.9 µM
CCc1cc(CN2CCc3cc(O)c(OC)cc3C2)cc(CC)c1CC	WST-1		96 h	GI50	26 µM
CCOc1cccc(CN2CCc3cc(OS(N)(=O)=O)c(OC)cc3C2)c1	WST-1		96 h	GI50	0.65 µM
COc1cccc2c1C(=O)c1c(O)c3c(c(O)c1C2=O)C[C@@](O)(C(=O)CO)C[C@@H]3O[C@H]1C[C@H](N)[C@H](O)[C@H](C)O1	MTT	100 µM	24 h	viability	4.1%
COc1cc2c(cc1O)CCN(Cc1cccc(OC)c1OC)C2	WST-1		96 h	GI50	> 100 µM
CCOc1c(OC)cc(CN2CCc3cc(O)c(OC)cc3C2)cc1OC	WST-1		96 h	GI50	0.3 µM
CC(=O)O[C@H]1C(=O)[C@@]2(C)[C@H]([C@H](OC(=O)c3ccccc3)[C@]3(O)C[C@H](OC(=O)[C@H](O)[C@@H](NC(=O)c4ccccc4)c4ccccc4)C(C)=C1C3(C)C)[C@]1(OC(C)=O)CO[C@@H]1C[C@@H]2O	MTT			IC50	1.38 µM
COc1cc2c(cc1OS(N)(=O)=O)CCN(Cc1cccc(C#N)c1)C2	WST-1		96 h	GI50	4.7 µM
